Bioassay records: PubChem, several laboratories
Rows were chosen to be rich in hits. Some 0.91% of all compounds tested hit in one or more screens of this group.
p97 inhibitor: inhibitors of human p97 ATPase, primary screen, biochemical. Transitional endoplasmic reticulum ATPase (Homo sapiens), P55072. recombinant p97 ATPase, Kinase-Glo ATP luminescence, 3 h. inhibition, % at 8 µM. 220,000 tested, 0.42% active. AID 1481, 2009; in the data active = inhibition above about 15%;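 also: 0% = DMSO vehicle and 100% = wells lacking enzyme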
Target sequence (P55072 whole entry, looked up): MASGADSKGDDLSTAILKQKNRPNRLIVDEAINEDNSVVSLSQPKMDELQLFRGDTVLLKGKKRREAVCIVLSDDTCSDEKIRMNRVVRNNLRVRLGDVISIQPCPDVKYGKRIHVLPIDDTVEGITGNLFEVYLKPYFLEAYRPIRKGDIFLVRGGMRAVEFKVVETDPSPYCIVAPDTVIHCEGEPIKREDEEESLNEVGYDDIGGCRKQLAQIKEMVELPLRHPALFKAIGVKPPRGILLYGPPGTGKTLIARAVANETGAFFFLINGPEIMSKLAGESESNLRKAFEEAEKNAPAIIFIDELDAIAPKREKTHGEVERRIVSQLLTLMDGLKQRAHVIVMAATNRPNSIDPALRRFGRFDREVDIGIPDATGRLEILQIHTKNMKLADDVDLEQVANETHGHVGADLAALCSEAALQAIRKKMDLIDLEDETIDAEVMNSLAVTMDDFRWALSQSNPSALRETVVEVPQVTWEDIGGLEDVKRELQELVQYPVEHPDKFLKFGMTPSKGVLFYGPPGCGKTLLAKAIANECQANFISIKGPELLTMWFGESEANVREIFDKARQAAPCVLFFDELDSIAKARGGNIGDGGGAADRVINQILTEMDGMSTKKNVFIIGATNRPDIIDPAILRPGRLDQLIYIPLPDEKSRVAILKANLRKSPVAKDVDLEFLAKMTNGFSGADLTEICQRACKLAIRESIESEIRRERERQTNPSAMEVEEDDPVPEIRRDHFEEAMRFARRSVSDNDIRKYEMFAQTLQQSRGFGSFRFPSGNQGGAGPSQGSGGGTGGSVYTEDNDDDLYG
PMI act: activators of human PMI, primary screen, biochemical, fluorescence intensity, near-Km mannose 6-phosphate | purified human PMI, coupled resazurin fluorescence, 20 min; hits give high values; 1 = vehicle control, 0 substrate-free wells | Mannose-6-phosphate isomerase (Homo sapiens), P34949 | 190,000 tested, 0.005% active | activation factor at 20 µM | AID 1214, 2008;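 active = activation factor of 2 or more at 20 µM, relative to plate controls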
DTT redox prof: compounds producing H2O2 with reducing agent – biochemical, NIH compound library profiling, artefact control for MLSCN library redox annotation, primary screen | DTT-dependent redox cycling H2O2, phenol red/HRP absorbance; 100% = 100 µM peroxide control, 0% = buffer | 200,000 tested, 0.03% active | activation, % at 10 µM;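 active = activation of at least 50% relative to the plate's high and low controls in the primary single-dose screen; inactive = activation below 50%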;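 also: compound incubated with DTT at 0.8 mM final as the reducing agent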
TbHK1 inh: Trypanosoma brucei hexokinase 1 inhibitors, primary screen, biochemical, G6PDH-coupled NADH absorbance, MLSCN library; hexokinase 1 [Trypanosoma brucei]; recombinant TbHK1, G6PDH-coupled NADH A340; inhibition, % at 10 µM; 220,000 tested, 0.11% active;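 active = inhibition of 50% or more in the single-dose primary screen; inactive = inhibition below 50%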
G6PDH counter: L. mesenteroides G6PDH inhibitors, counter-screen for G6PDH-coupled screening assays, biochemical, Leuconostoc mesenteroides enzyme | glucose-6-phosphate dehydrogenase [Leuconostoc mesenteroides] | Purified L. mesenteroides G6PDH, diaphorase/resazurin coupled fluorescence, 45 min | inhibition, % at 5 µM | 200,000 tested, 0.12% active | AID 1020, 2008; in the data active = inhibition above about 50%
PMI act hi M6P: human PMI activators, high substrate, primary screen, biochemical, fluorescence intensity, near-saturating mannose 6-phosphate | Mannose-6-phosphate isomerase (Homo sapiens), P34949 | coupled PMI enzyme assay, resazurin fluorescence, 20 min; hits give high values; 1 = untreated enzyme, 0 = substrate-free blank | activation factor at 20 µM | 190,000 tested, 0.34% active | AID 1216, 2008;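 active = activation factor of 2 or more at 20 µM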
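Technique: Diaphorase-driven resazurin-to-resorufin fluorescence, excitation 544, emission 590 nm | Assay system: Human PMI in coupled enzyme assay | Times: Enzyme reaction with compound 20 min at room temperature | Medium: HEPES-buffered pH 7.4 with magnesium and detergent | Reagent: Mannose-6-phosphate 1.0 mM (near-saturating) plus 0.22 mM NADP+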
p97 confirm: p97 ATPase inhibitors, retest, confirmation, biochemical. inhibition, % at 8 µM. recombinant p97 ATPase, Kinase-Glo ATP luminescence. AID 1517, 2009. shares compounds with p97 inhibitor. 760 tested, 44% active;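 active = percent inhibition of p97 ATPase above a set limit, the primary screen's mean plus 3 SD, cut at about 15% in these data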;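 also: 0% = DMSO wells and 100% = wells lacking p97 protein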
An asterisk follows results filed as active; nt = no result shown.

SMILES | p97 inhibitor | PMI act | DTT redox prof | TbHK1 inh | G6PDH counter | PMI act hi M6P | p97 confirm
CCCC(C(=O)NC1CCCC1)N(CCCN1CCOCC1)C(=O)c1snc(C(N)=O)c1N (stereo not given) | 16.0* | 0.9 | -0.2 | -19.9 | 3.1 | 0.9 | 5.3
COc1cc(C(=O)Nc2c(C)cc(C)cc2C)c([N+](=O)[O-])cc1OC | 1.3 | 1 | -0.1 | -3.3 | 5.8 | 1 | nt
COCCNC(=S)Nc1ccc2nsnc2c1 | -0.3 | 0.9 | 0.3 | 4.3 | 34.8 | 1.1 | nt
CC(=O)N(c1ccccc1)c1nc(/C=C/C(=O)Nc2c(C)cc(C)cc2C)cs1 | 6.2 | 1 | -0.1 | 24.7 | -2.7 | 1 | nt
CCN(CC)C(=O)Cn1cc(C(=O)C(=O)NCCCn2ccnc2)c2ccccc21 | 6.5 | 1 | -1.1 | -11.9 | 2.2 | 1 | nt
Cc1[nH]c2ccccc2c1/C=N/NC(=O)c1cc(C(C)C)[nH]n1 | 17.3* | nt | nt | -63.5 | nt | nt | 17.4*
CCCc1cc(=O)[nH]c(SCC(=O)Nc2ccc3c(c2)CCC3)n1 | 15.1* | 1 | -9.7 | 22.0 | 11.5 | 1 | 4.3
O=C1/C(=N\S(=O)(=O)c2cccs2)C([n+]2ccccc2)=C([O-])c2ccccc21 | 4.8 | nt | nt | -27.8 | nt | nt | nt
Cc1cc(OC(F)F)ccc1NC(=O)Nc1ccc([N+](=O)[O-])cc1 | 0.3 | 0.9 | 2.2 | -15.4 | -19.9 | 1 | nt
CC1CC(C)(C)NC(=S)N1CCC(=O)N1CCN(c2ccccc2)CC1 (stereo not given) | 15.2* | 1 | -0.8 | 0.2 | 10.9 | 1 | 2.7
Nc1ccc(Oc2ccc([N+](=O)[O-])cc2[N+](=O)[O-])cc1 | -0.4 | 0.9 | -0.1 | -15.1 | 3.1 | 1 | nt
COc1ccc(N2CCN(CC(=O)c3c(C)n(C)c4ccc(OC)cc34)CC2)cc1 | 27.4* | nt | nt | -9.5 | nt | nt | 33.5*
O=c1oc2ccccc2c2oc3cc(O)c(O)cc3c12 | 18.6* | nt | nt | -28.8 | nt | nt | 21.8*
Oc1cccc(NC(=S)N=Nc2c(O)[nH]c3ccc(Br)cc23)c1 | 25.5* | nt | nt | 0.6 | nt | nt | 22.7*
Cn1c(CNC(=O)c2ccccc2)nnc1SCC(=O)Nc1nccs1 | 4.5 | 0.9 | -1.1 | 1.9 | 11.2 | 0.9 | nt
Fc1cccc(-c2nnn3c2nc(Cl)c2ccccc23)c1 | 6.7 | 1.1 | -0.2 | -4.4 | 1.5 | 1.1 | nt
O=C(O)c1cc(-c2c[nH]c3ccccc23)nc2ccc3ccccc3c12 | 19.7* | 1 | 0.5 | -12.6 | 6.9 | 0.8 | 19.6*
COc1ccc2c(=O)c(Oc3ccc(C(=O)O)cc3)c(C(F)(F)F)oc2c1 | -2.1 | 1.4 | -2.4 | -4.6 | 14.3 | 1.3 | nt
C/C(=N\NC(=O)c1ccc(N2CCCC2=O)cc1)c1ccncc1 | 5.6 | nt | nt | -13.5 | nt | nt | nt
Cc1cccc(NC(=O)c2ccco2)c1C(=O)O | 8.3 | nt | nt | -5.5 | nt | nt | nt
COc1ccc(C(=O)Nc2nccs2)cc1[N+](=O)[O-] | 5.4 | 0.9 | 0.2 | -9.8 | -2.1 | 1 | nt
Cc1cc(O)c(C=Nc2cccc(Cl)c2)c(=O)o1 | 3.5 | 1.1 | -1.0 | -2.7 | -6.8 | 1.2 | nt
CSCCC(NS(=O)(=O)c1ccc(Cl)cc1)C(=O)OCC(=O)NC12CC3CC(CC(C3)C1)C2 (stereo not given) | 22.4* | 0.9 | 0.2 | -0.6 | 4.0 | 0.9 | -2.5
Cc1nc(-c2c(C(F)(F)F)noc2-c2ccc(O)cc2O)cs1 | -0.6 | 0.9 | 2.2 | -12.0 | 2.1 | 0.9 | nt
O=C(O)CCCN1C(=O)C2C3CC(C2C1=O)C1C(c2ccccc2)c2sc(=O)n(-c4ccccc4)c2SC31 (stereo not given) | -0.6 | 1.2 | -0.2 | -5.9 | 8.5 | 1.2 | nt
SMILES | p97 inhibitor | PMI act | DTT redox prof | TbHK1 inh | G6PDH counter | PMI act hi M6P | p97 confirm
CC(=O)Nc1ccc2c(c1)OCO2 | 6.8 | 1.1 | -0.4 | 0.2 | 1.3 | 1.1 | nt
CCOC(=O)c1ccc(N(C(=O)c2cnccn2)C(C(=O)NC2CCCCC2)c2cn(C)nc2C)cc1 (stereo not given) | 22.3* | 1.1 | 1.6 | -2.5 | 8.4 | 1.1 | 8.9
COc1ccc(-c2nc3ccccc3c(=O)n2NC(=S)N(C)C)cc1 | 6.6 | 0.4 | 0.4 | -6.1 | 0.3 | 0.6 | nt
COc1ccc(C(=O)NCC(=O)OCC(=O)N2CCC(C)CC2)cc1OC | 2.3 | 1 | -1.6 | -1.7 | 10.7 | 1 | nt
Cc1cc(C(=O)OCC(=O)NCc2cccs2)c2ccccc2n1 | 3.0 | 1 | -0.3 | -1.3 | 10.6 | 1 | nt
NCc1nc(-c2ccc(Cl)cc2)no1 | -1.5 | 1 | 0.4 | -11.3 | 5.9 | 1.1 | nt
Cn1ccs/c1=N\C(=O)Nc1ccccc1 | -1.9 | 0.9 | 0.4 | -16.7 | 15.3 | 0.9 | nt
N#CC1=C(N)NC(SCC(=O)c2ccc(Br)cc2)=C(C#N)C12CCCCC2 | 15.0* | 0.8 | 0.2 | -4.8 | -0.7 | 0.9 | 5.7
Cc1cc2cccc(C)c2nc1SCC(=O)NNC(=O)c1ccco1 | 3.0 | 1 | -0.4 | -16.0 | -4.5 | 1 | nt
O=Cc1ccc(OCc2cccc(C(F)(F)F)c2)cc1O | 15.3* | 0.9 | -1.7 | -0.8 | 4.6 | 1 | 18.6*
Nc1cc2nn(-c3ccccc3)nc2cc1Cl | 19.0* | 0.3 | -0.6 | -2.0 | 54.9* | 0.4 | 8.9
CC(C)C(C(=O)O)N1C(=O)/C(=C/C=C/c2ccco2)SC1=S (stereo not given) | 19.0* | 1.1 | 1.9 | 38.3 | 11.7 | 1.1 | 7.2
O=C(COc1ncnc2cc([N+](=O)[O-])ccc12)NCCc1ccc(Cl)cc1 | 15.4* | 0.9 | -0.3 | 1.8 | 1.1 | 0.9 | 8.8
O=C1NNC(c2ccccc2)=N/C1=C\c1ccccc1Cl | 17.5* | nt | nt | -13.1 | nt | nt | 18.3*
Cc1ccccc1-n1nnnc1SCC(=O)N(C)C1CCS(=O)(=O)C1 (stereo not given) | -0.8 | 1 | 0.0 | -2.9 | 7.6 | 1 | nt
CCC(C)c1ccc(C2C3=C(Nc4nc(N)[nH]c(=O)c42)c2ccccc2C3=O)cc1 (stereo not given) | 15.4* | nt | nt | -27.9 | nt | nt | 5.4
CC1CC(=O)c2c(cc3c(-c4c(O)cc(O)c5c(O)c6c(cc45)OC(C)CC6=O)c(O)cc(O)c3c2O)O1 (stereo not given) | 56.0* | 1 | 1.7 | -39.9 | 18.5 | 0.8 | 49.4*
